From ChEMBL document CHEMBL3243987 (J Med Chem, 1979) come the findings set out here.

≈ marks a conversion by molar mass, not a printed value.

The target in one assay is Dihydrofolate reductase (Lactobacillus casei, UniProt P00381). The experiment in a line: Inhibition of Lactobacillus casei ATCC 7469 dihydrofolate reductase. More on the design: species or system Lacticaseibacillus casei.
A further assay relates to Lacticaseibacillus casei. Put plainly: Antimicrobial activity against folate-dependent Lactobacillus casei ATCC 7469 assessed as growth inhibition. The class given is functional, organism-based.
The subject of a further assay is CCRF-CEM. Put plainly: Antitumor activity against human CCRF-CEM assessed as growth inhibition. The class given is functional. The conditions noted are these: read-out: ID50 (the source's name).
Assay [1] relates to L1210. Put plainly: Antitumor activity against mouse L1210 cells allografted in BDF/1 hybrid mouse assessed as increase in life span at 50 to 200 mg/kg, ip first dose treated 24 hrs after tumor implantation and on day 4 and 7. The following applies: dose mg/kg 50-200; route intraperitoneal. The class given is functional. The method, boiled down: (§1)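 Male BDF/1 hybrid mice were inoculated ip with 10⁵ L-1210 leukemia cells and then given three doses (mg/kg × 3). The read-out was percent increase in life span (% ILS) compared with untreated control animals, reported at the optimal dose.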

The test system of assay [2] is L1210. The experiment in a line: Antitumor activity against mouse L1210 cells allografted in BDF/1 hybrid mouse assessed as increase in life span at 30 mg/kg, ip first dose treated 24 hrs after tumor implantation and on day 4 and 7. The class given is functional. The conditions noted are these: route intraperitoneal. An outline of the steps:
as §1

In another assay the target is T1, Thymidylate synthase (Lactobacillus casei, UniProt P00469).
T1 sequence (P00469 whole entry): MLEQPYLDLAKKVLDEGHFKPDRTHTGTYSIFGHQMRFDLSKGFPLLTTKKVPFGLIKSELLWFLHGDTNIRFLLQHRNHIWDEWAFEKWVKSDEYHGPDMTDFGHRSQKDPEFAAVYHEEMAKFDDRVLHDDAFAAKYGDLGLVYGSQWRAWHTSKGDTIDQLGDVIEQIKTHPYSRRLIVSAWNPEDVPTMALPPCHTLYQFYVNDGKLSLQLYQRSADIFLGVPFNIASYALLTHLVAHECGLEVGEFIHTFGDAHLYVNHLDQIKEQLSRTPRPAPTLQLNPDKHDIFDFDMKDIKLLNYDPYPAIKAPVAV
The experiment in a line: Inhibition of Lactobacillus casei ATCC 7469 thymidylate synthase. Also on record: species or system Lacticaseibacillus casei.

Assay [3] relates to L1210. Put plainly: Antitumor activity against mouse L1210 cells allografted in BDF/1 hybrid mouse assessed as increase in life span at 400 mg/kg, ip first dose treated 24 hrs after tumor implantation and on day 4 and 7. Type of assay: functional. The conditions noted are these: route intraperitoneal. An outline of the steps:
as §1

Assay [4] relates to L1210. Put plainly: Antitumor activity against mouse L1210 cells allografted in BDF/1 hybrid mouse assessed as increase in life span at 200 mg/kg, ip first dose treated 24 hrs after tumor implantation and on day 4 and 7. The class given is functional. The following applies: route intraperitoneal. The method, boiled down: as §1

Chain of Dihydrofolate reductase (P00381 whole entry): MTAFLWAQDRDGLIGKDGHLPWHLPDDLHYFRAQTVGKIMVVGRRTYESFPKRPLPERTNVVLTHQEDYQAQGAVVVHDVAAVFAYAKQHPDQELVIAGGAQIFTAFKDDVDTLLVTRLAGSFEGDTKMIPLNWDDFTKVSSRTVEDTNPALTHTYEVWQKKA

Broadly, the ILS is how much longer treated animals lived than controls. Regarding `COC(=O)CCC1NC(=O)N(c2ccc(N(C)Cc3cnc4nc(N)nc(N)c4n3)cc2)C1=O` (racemic), the IC50 at Dihydrofolate reductase is 4000 nM; in the assay on Lacticaseibacillus casei, 0.104 µg/mL (≈ 0.223 µM); in the assay on CCRF-CEM, 6.7 µg/mL (≈ 14.4 µM). In the assay with L1210 [1], the increase in lifespan (ILS) is recorded as 0%.

`COC(=O)CC[C@H](NC(=O)Nc1ccc(N(C)Cc2cnc3nc(N)nc(N)c3n2)cc1)C(=O)OC`: the IC50 was found to be 300 nM at Dihydrofolate reductase, 0.006 µg/mL (≈ 0.0121 µM) in the assay on Lacticaseibacillus casei and 3.5 µg/mL (≈ 7.03 µM) with CCRF-CEM.

Regarding `CN(Cc1cnc2nc(N)nc(N)c2n1)c1ccc(C(=O)N[C@@H](CCC(=O)O)C(=O)O)cc1` [METHOTREXATE], the ILS at 30 mg/kg in the assay on L1210 [2] came out at 88%. Further, the IC50 with CCRF-CEM came to 0.02 µg/mL (≈ 0.044 µM).

For `COC(=O)C[C@H](NC(=O)Nc1ccc(N(C)Cc2cnc3nc(N)nc(N)c3n2)cc1)C(=O)OC`, the IC50 against Dihydrofolate reductase is 600 nM; with Lacticaseibacillus casei, 0.006 µg/mL (≈ 0.0124 µM); with CCRF-CEM, 3.9 µg/mL (≈ 8.07 µM).

Take `CN(Cc1cnc2nc(N)nc(N)c2n1)c1ccc(NC(=O)NC(CC(=O)O)C(=O)O)cc1` (racemic): the IC50 on Thymidylate synthase was 190000 nM; at Dihydrofolate reductase it was 50 nM; with Lacticaseibacillus casei it was 0.15 µg/mL (≈ 0.329 µM); with CCRF-CEM, 3.2 µg/mL (≈ 7.03 µM). Further, the ILS at 400 mg/kg with L1210 [3] turned out to be 22%.

Turning to `CN(Cc1cnc2nc(N)nc(N)c2n1)c1ccc(NC(=O)NC(CCC(=O)O)C(=O)O)cc1` (racemic), the IC50 at Thymidylate synthase amounted to 250000 nM; against Dihydrofolate reductase, 80 nM; in the assay with Lacticaseibacillus casei, 0.008 µg/mL (≈ 0.017 µM); in the assay on CCRF-CEM, 0.4 µg/mL (≈ 0.852 µM). In addition, the ILS at 200 mg/kg with L1210 [4] was 55%.
